The values below come from ChEMBL document CHEMBL1141292, “Sesquiterpenoids and artificial 19-oxygenated steroids from the formosan soft coral Nephthea erecta” (2007).

Values after ≈ are worked out from the molar mass of the structure shown.

For the first test, the system named is P388. The test can be described thus: Cytotoxicity against mouse P388 cells by MTT assay. Format: functional. The conditions noted are these: read-out: ED50 (the source's name). Summed up: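 P-388 mouse lymphocytic leukemia cells; viability read by MTT assay, following a previously described procedure.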
Background: Formazan colour is commonly taken as a measure of viable cells.
On to `C=C(CC[C@@H](C)[C@H]1CC[C@H]2[C@@H]3C=CC4=C[C@@H]5OC[C@@]4(C[C@@H]5O)[C@H]3CC[C@]12C)C(C)C`, for which the EC50 is greater than 10 µg/mL.
Same read-out and setting: the figure for `C[C@H]1CCC[C@@]2(C)C[C@H]3OO[C@@]12C=C3C(C)(C)O` is greater than 10 µg/mL; for `C=C(C)[C@@]1(OO)CC[C@]2(C)[C@H]3CC[C@@H](C)[C@H]3[C@@H]21` it is 0.3 µg/mL (≈ 1.27 µM); for `C=C(CC[C@@H](C)[C@H]1CC[C@H]2[C@@H]3C=CC4=CC=CC[C@]4(CO)[C@H]3CC[C@]12C)C(C)C` it is greater than 10 µg/mL.
Still for that read-out and setting: the figure for `C[C@H]1CCC[C@@]2(C)C[C@H]3OO[C@@]12C=C3C(C)(C)OO` is 0.2 µg/mL (≈ 0.745 µM); for `C=C(C)[C@@]1(O)CC[C@]2(C)[C@H]3CC[C@@H](C)[C@H]3[C@@H]21` it is greater than 10 µg/mL.
Same read-out and setting: the figure for `C=C(C)[C@H]1[C@@H]2[C@H](C)CC[C@@H]2[C@@]2(C)CC[C@@H]12` is 2.8 µg/mL (≈ 13.7 µM); for `C=C(CC[C@@H](C)[C@H]1CC[C@H]2[C@@H]3C[C@H]4OC[C@@]5(CC[C@H](O)C[C@]45O)[C@H]3CC[C@]12C)C(C)C` it is greater than 10 µg/mL; for `C[C@@H]1CC[C@@H](C(C)(C)O)C[C@]2(C)C1=C[C@H]1O[C@H]12` (relative stereo) it is greater than 10 µg/mL.

The subject of a further test is HT-29. The test can be described thus: Cytotoxicity against human HT29 cells by MTT assay. The class given is functional. Particulars: read-out: ED50 (the source's name). A digest of the protocol:
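HT-29 human colon adenocarcinoma cells; viability read by MTT assay, following a previously described procedure.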
With `C=C(CC[C@@H](C)[C@H]1CC[C@H]2[C@@H]3C=CC4=C[C@@H]5OC[C@@]4(C[C@@H]5O)[C@H]3CC[C@]12C)C(C)C`, the EC50 is greater than 10 µg/mL.
The same measure, in the same setting: for `C[C@H]1CCC[C@@]2(C)C[C@H]3OO[C@@]12C=C3C(C)(C)O` the value was greater than 10 µg/mL; for `C=C(C)[C@@]1(OO)CC[C@]2(C)[C@H]3CC[C@@H](C)[C@H]3[C@@H]21`, 0.5 µg/mL (≈ 2.12 µM).
The same measure, in the same setting: for `C=C(CC[C@@H](C)[C@H]1CC[C@H]2[C@@H]3C=CC4=CC=CC[C@]4(CO)[C@H]3CC[C@]12C)C(C)C` the value was greater than 10 µg/mL; for `C[C@H]1CCC[C@@]2(C)C[C@H]3OO[C@@]12C=C3C(C)(C)OO`, 0.4 µg/mL (≈ 1.49 µM); for `C=C(C)[C@@]1(O)CC[C@]2(C)[C@H]3CC[C@@H](C)[C@H]3[C@@H]21`, greater than 10 µg/mL.
Same read-out and setting: the figure for `C=C(C)[C@H]1[C@@H]2[C@H](C)CC[C@@H]2[C@@]2(C)CC[C@@H]12` is 3.2 µg/mL (≈ 15.7 µM).
Consider `C=C(CC[C@@H](C)[C@H]1CC[C@H]2[C@@H]3C[C@H]4OC[C@@]5(CC[C@H](O)C[C@]45O)[C@H]3CC[C@]12C)C(C)C`, for which the EC50 is greater than 10 µg/mL.
Same read-out and setting: for `C[C@@H]1CC[C@@H](C(C)(C)O)C[C@]2(C)C1=C[C@H]1O[C@H]12` (relative stereo) the value was greater than 10 µg/mL.
